This is an account of results in ChEMBL document CHEMBL4680257, “Discovery of novel NF-кB inhibitor based on scaffold hopping: 1,4,5,6,7,8-hexahydropyrido[4,3-d]pyrimidine” (Eur J Med Chem, 2020).

One data set has as its system HepG2. As to the kind of experiment: Cytotoxicity against human HepG2 cells assessed as reduction in cell viability incubated for 24 hrs by MTT assay. The following applies: HepG2, 24 h. The data set is classed as functional, cell-based. The procedure, abridged:
(§1)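 Cells kept at 37 °C in 5% CO₂. HepG2 grown in DMEM with 10% serum; HHL-5, LO2 and SMMC-7721 in 1640 medium with 10% serum. Seeded, grown 24 h, then exposed 24 h to 10, 5, 2.5, 1.25, 0.625 and 0.3125 µg/mL. MTT (5 mg/mL) added for 4 h at 37 °C; formazan dissolved in DMSO, OD read at 570 nm. IC50 averaged from three replicates.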
Background: Tetrazolium dyes change colour on reduction, which living cells bring about.

The next data set relates to SMMC-7721. As to the kind of experiment: Cytotoxicity against human SMMC-7721 cells assessed as reduction in cell viability incubated for 24 hrs by MTT assay. In kind it is functional, cell-based. The following applies: SMMC-7721, 24 h. Put shortly:
as §1

Data set [1] can be described thus: Cytotoxicity against human HHL-5 cells assessed as reduction in cell viability incubated for 24 hrs by MTT assay. In kind it is cell-based. The following applies: HHL-5, 24 h. Put shortly:
as §1

Another data set deals with L02. As to the kind of experiment: Cytotoxicity against human L02 cells assessed as reduction in cell viability incubated for 24 hrs by MTT assay. The data set is classed as cell-based. The following applies: L02, 24 h. Put shortly:
as §1

In another data set the test system is RAW264.7. As to the kind of experiment: Cytotoxicity against mouse RAW264.7 cells assessed as reduction in cell viability at 5 uM incubated for 24 hrs by MTT assay. The data set is classed as cell-based. The following applies: raw264.7, 24 h.

For `O=C1/C(=C/c2cccc(F)c2)CN(S(=O)(=O)c2ccccc2)C/C1=C\c1cccc(F)c1`, the half-maximal inhibitory concentration (IC50) (commonly the concentration that inhibits the measured activity by half) in the data set with HepG2 was 3.4 µM; in the data set with SMMC-7721, 12.9 µM; in data set [1], 17.1 µM; in the data set on L02, 16.2 µM. The Activity entry in the data set with RAW264.7 is “Non-Toxic”.
On to `O=C1/C(=C/c2ccccc2F)CN(S(=O)(=O)c2ccccc2)C/C1=C\c1ccccc1F`, for which the IC50 in the data set with HepG2 was 15.9 µM; in the data set on SMMC-7721, 5.7 µM; in data set [1], 27.2 µM; with L02, 17.6 µM. Also, the Activity result with RAW264.7 is recorded as “Non-Toxic”.
As to `O=C1/C(=C/c2cccc(F)c2)CN(S(=O)(=O)c2ccc(C(F)(F)F)cc2)C/C1=C\c1cccc(F)c1`, the IC50 came to 2.4 µM in the data set with HepG2, 4.2 µM with SMMC-7721, 13.4 µM in data set [1] and 18 µM in the data set with L02. Moreover, the Activity entry in the data set on RAW264.7 is on record as “Non-Toxic”.
Consider `COc1cccc2c1C(=O)c1c(O)c3c(c(O)c1C2=O)C[C@@](O)(C(=O)CO)C[C@@H]3O[C@H]1C[C@H](N)[C@H](O)[C@H](C)O1` [DOXORUBICIN], for which the half-inhibitory concentration (IC50) was 1 µM with HepG2, 12.2 µM in data set [1] and 13.8 µM in the data set with L02.
Turning to `N#Cc1ccc(S(=O)(=O)N2C/C(=C\c3cccc(F)c3)C(=O)/C(=C/c3cccc(F)c3)C2)cc1`, the IC50 was found to be 2.6 µM in the data set with HepG2, 4.5 µM in the data set with SMMC-7721, 7.5 µM in data set [1] and 15.5 µM with L02. In the data set on RAW264.7, the Activity entry is listed as “Non-Toxic”.
As to `O=C1/C(=C/c2ccc(F)cc2)CN(S(=O)(=O)c2ccc(C(F)(F)F)cc2)C/C1=C\c1ccc(F)cc1`, the IC50 is 3.2 µM in the data set with HepG2, 4.4 µM with SMMC-7721, 16.1 µM in data set [1] and 13.5 µM with L02. The Activity entry with RAW264.7 was “Non-Toxic”.
Consider `Cc1ccc(S(=O)(=O)N2C/C(=C\c3ccc(F)cc3)C(=O)/C(=C/c3ccc(F)cc3)C2)cc1`, for which the half-inhibitory concentration (IC50) in the data set on HepG2 was determined as 4.5 µM; with SMMC-7721, 5 µM; in data set [1], 6 µM; in the data set with L02, 14 µM. The Activity entry with RAW264.7 is “Non-Toxic”.
Regarding `O=C1/C(=C/c2ccc(F)cc2)CN(S(=O)(=O)c2ccccc2)C/C1=C\c1ccc(F)cc1`, the IC50 with HepG2 was 18.8 µM; with SMMC-7721, 9.1 µM; in data set [1], 7.7 µM; with L02, 18.8 µM. Further, the Activity result in the data set with RAW264.7 is listed as “Non-Toxic”.
For the molecule `O=C1/C(=C/c2ccccc2F)CN(S(=O)(=O)c2ccc(Cl)cc2)C/C1=C\c1ccccc1F`, the half-inhibitory concentration (IC50) in the data set on HepG2 is 10.9 µM; in the data set with SMMC-7721, 4.5 µM; in data set [1], 9.6 µM; in the data set with L02, 14.1 µM. For the same molecule, the Activity result in the data set with RAW264.7 is “Non-Toxic”.
As for `N#Cc1ccc(S(=O)(=O)N2C/C(=C\c3ccccc3F)C(=O)/C(=C/c3ccccc3F)C2)cc1`, the IC50 turned out to be 16.5 µM in the data set on HepG2, 14.6 µM in the data set on SMMC-7721, 13.6 µM in data set [1] and 11 µM with L02. Moreover, in the data set on RAW264.7, the Activity entry is on record as “Non-Toxic”.
Turning to `O=C1/C(=C/c2ccc(F)cc2)CN(S(=O)(=O)c2ccc(Br)cc2)C/C1=C\c1ccc(F)cc1`, the IC50 in the data set on HepG2 stood at 8 µM; in the data set with SMMC-7721, 11.5 µM; in data set [1], 17.1 µM; in the data set with L02, 16.4 µM. In addition, the Activity result with RAW264.7 is “Non-Toxic”.
On the same counts, the results for `O=C1/C(=C/c2cccc(F)c2)CN(S(=O)(=O)c2ccc(Br)cc2)C/C1=C\c1cccc(F)c1` are 7.7 µM, 11.7 µM, 16.5 µM, 15.8 µM and “Non-Toxic”.
On the same counts, the results for `CC(=O)Nc1ccc(S(=O)(=O)N2C/C(=C\c3ccc(F)cc3)C(=O)/C(=C/c3ccc(F)cc3)C2)cc1` are 7.4 µM, 9.8 µM, 15 µM, 19.4 µM and “Non-Toxic”.
Turning to `O=C1/C(=C/c2cccc(F)c2)CN(S(=O)(=O)c2ccc(F)cc2)C/C1=C\c1cccc(F)c1`, the concentration for half-maximal inhibition (IC50) in the data set on HepG2 is 5 µM; in the data set on SMMC-7721, 13.5 µM; in data set [1], 15.4 µM; in the data set with L02, 21.9 µM. Further, in the data set with RAW264.7, the Activity entry is “Non-Toxic”.
In the case of `Cc1ccc(S(=O)(=O)N2C/C(=C\c3cccc(F)c3)C(=O)/C(=C/c3cccc(F)c3)C2)cc1`, the IC50 in the data set with HepG2 came to 3.5 µM; in the data set on SMMC-7721, 18.1 µM; in data set [1], 11.2 µM; with L02, 15.7 µM. Further, the Activity entry in the data set on RAW264.7 is listed as “Non-Toxic”.
For `N#Cc1ccc(S(=O)(=O)N2C/C(=C\c3ccc(F)cc3)C(=O)/C(=C/c3ccc(F)cc3)C2)cc1`, the IC50 with HepG2 is 9.8 µM; in the data set with SMMC-7721 it was 15 µM; in data set [1], 14.6 µM; in the data set on L02, 14.7 µM. For the same molecule, the Activity entry in the data set with RAW264.7 is reported as “Non-Toxic”.
On to `O=C1/C(=C/c2ccccc2F)CN(S(=O)(=O)c2ccc(C(F)(F)F)cc2)C/C1=C\c1ccccc1F`, for which the half-inhibitory concentration (IC50) is 4.9 µM in the data set with HepG2, 5.2 µM in the data set with SMMC-7721, 15.3 µM in data set [1] and 16.2 µM in the data set on L02. For the same molecule, in the data set with RAW264.7, the Activity result is on record as “Non-Toxic”.
For `O=C1/C(=C/c2cccc(F)c2)CN(S(=O)(=O)c2ccc(Cl)cc2)C/C1=C\c1cccc(F)c1`, the 50% inhibitory concentration (IC50) was 13.1 µM in the data set on HepG2, 7.8 µM in the data set on SMMC-7721, 10.8 µM in data set [1] and 15.7 µM with L02. Moreover, the Activity result in the data set on RAW264.7 is reported as “Non-Toxic”.
For the molecule `O=C1/C(=C/c2ccc(F)cc2)CN(S(=O)(=O)c2ccc([N+](=O)[O-])cc2)C/C1=C\c1ccc(F)cc1`, the half-inhibitory concentration (IC50) with HepG2 turned out to be 5.4 µM; in the data set on SMMC-7721 it was 5 µM; in data set [1] it was 7.8 µM; with L02 it was 16.2 µM. In the data set on RAW264.7, the Activity result is “Non-Toxic”.
On the same counts, the results for `O=C1/C(=C/c2ccccc2F)CN(S(=O)(=O)c2ccc(Br)cc2)C/C1=C\c1ccccc1F` are 13.7 µM, 5.2 µM, 14 µM, 16.2 µM and “Non-Toxic”.
On to `O=C1/C(=C/c2cccc(F)c2)CN(S(=O)(=O)c2ccc([N+](=O)[O-])cc2)C/C1=C\c1cccc(F)c1`, for which the 50% inhibitory concentration (IC50) is 8.1 µM in the data set with HepG2, 15.3 µM in the data set with SMMC-7721, 14.5 µM in data set [1] and 10.7 µM in the data set on L02. For the same molecule, the Activity entry in the data set on RAW264.7 is “Non-Toxic”.
With `O=C1/C(=C/c2ccccc2F)CN(S(=O)(=O)c2ccc(F)cc2)C/C1=C\c1ccccc1F`, the IC50 in the data set with HepG2 is 8 µM; in the data set with SMMC-7721, 7.7 µM; in data set [1], 14.5 µM; with L02 it was 17.5 µM. The Activity result with RAW264.7 is given as “Non-Toxic”.
As for `O=C1/C(=C/c2ccc(F)cc2)CN(S(=O)(=O)c2ccc(F)cc2)C/C1=C\c1ccc(F)cc1`, the half-maximal inhibitory concentration (IC50) in the data set on HepG2 is 8.1 µM; in the data set on SMMC-7721 it was 14.7 µM; in data set [1], 11.7 µM; in the data set with L02, 14.8 µM. In the data set with RAW264.7, the Activity result was “Non-Toxic”.
On to `Cc1ccc(S(=O)(=O)N2C/C(=C\c3ccccc3F)C(=O)/C(=C/c3ccccc3F)C2)cc1`, for which the half-maximal inhibitory concentration (IC50) in the data set on HepG2 came out at 14.2 µM; in the data set with SMMC-7721 it was 4.1 µM; in data set [1], 7.9 µM; in the data set on L02 it was 16.7 µM. The Activity entry in the data set on RAW264.7 is on record as “Non-Toxic”.
`CC(=O)Nc1ccc(S(=O)(=O)N2C/C(=C\c3ccccc3F)C(=O)/C(=C/c3ccccc3F)C2)cc1`: the 50% inhibitory concentration (IC50) was 5.2 µM in the data set with HepG2 and 13.6 µM in data set [1]. The Activity result in the data set on RAW264.7 was “Non-Toxic”.
